Results as given in ChEMBL document CHEMBL4680254, “Design, synthesis and discovery of 2(1H)-quinolone derivatives for the treatment of pulmonary fibrosis through inhibition of TGF-β/smad dependent and independent pathway” (Eur J Med Chem, 2020).
Calls of active or inactive are those of the source. The rule behind the calls is not given here.

Key:
NRK-49F [1] = assay: Inhibition of TGF-beta-induced collagen accumulation in rat NRK-49F cells at 10 uM incubated for 2 days by PSR staining based microscopic analysis relative to control; assay type: functional; conditions: 48 h, time 2 day
Outline: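 NRK-49F cells were grown 3 days in DMEM with 5% FBS, then 2 days in DMEM with 1% ITS. Next came 2 days with TGF-β 5 ng/ml plus or minus compound 10 µM. Cells were fixed in 4% paraformaldehyde and stained 4 h with 0.1% Picrosirius Red, then rinsed with acetic acid. Dye was eluted with 0.1 M NaOH and OD read at 540 nm. Inhibition = […] ×100%, in triplicate.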

[2] = Cytotoxicity against rat NRK-49F cells assessed as cell survival rate at 10 uM incubated for 72 hrs by MTT assay; assay type: cell-based; conditions: read-out: Activity
Outline: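 NRK-49F cells were seeded at 0.5×10^5 cells/ml, cultured overnight, then exposed to compound 10 µM for 72 h. MTT was added and incubated 4 h, formazan dissolved in DMSO and absorbance read. Survival = (treated − zero)/(blank − zero) A ×100%, done in triplicate.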

L929 = assay: Antimigratory activity in mouse L929 cells assessed as inhibition of TGF-beta-induced cell migration at 10 uM incubated for 24 hrs by wound healing assay; assay type: functional, cell-based
Outline: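 Mouse L929 fibroblasts (MEM, 10% FBS, 37 °C, 5% CO₂) were grown to confluence and scratched with a pipette tip to a 100 µm wound. They were then kept in serum-free medium with or without TGF-β 5 ng/ml and compound 10 µM for 24 h. Wounds were imaged by light microscopy at 0, 12 and 24 h.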

NRK-49F [3] = assay: Inhibition of TGF-beta-induced collagen-1 protein expression in rat NRK-49F cells at 20 to 40 uM incubated for 24 hrs by Western blotting analysis; assay type: functional, cell-based; conditions: dose 20-40 µM
NRK-49F [4] = assay: Inhibition of TGF-beta-induced alpha-SMA protein expression in rat NRK-49F cells at 20 to 40 uM incubated for 24 hrs by Western blotting analysis; assay type: functional, cell-based; conditions: dose 20-40 µM
[5] = biological target: Mothers against decapentaplegic homolog 2 (Rattus norvegicus) (UniProt O70436); assay: Inhibition of TGF-beta induced SMAD2 phosphorylation in rat NRK-49F cells at 20 to 40 uM pretreated with compound for 1 to 2 hrs followed by TGF-beta stimulation for 1 hr by Western blot analysis; assay type: cell-based; conditions: dose 20-40 µM, time 2-3 hrs
Mothers against decapentaplegic homolog 2 (Rattus norvegicus), sequence (O70436 whole entry): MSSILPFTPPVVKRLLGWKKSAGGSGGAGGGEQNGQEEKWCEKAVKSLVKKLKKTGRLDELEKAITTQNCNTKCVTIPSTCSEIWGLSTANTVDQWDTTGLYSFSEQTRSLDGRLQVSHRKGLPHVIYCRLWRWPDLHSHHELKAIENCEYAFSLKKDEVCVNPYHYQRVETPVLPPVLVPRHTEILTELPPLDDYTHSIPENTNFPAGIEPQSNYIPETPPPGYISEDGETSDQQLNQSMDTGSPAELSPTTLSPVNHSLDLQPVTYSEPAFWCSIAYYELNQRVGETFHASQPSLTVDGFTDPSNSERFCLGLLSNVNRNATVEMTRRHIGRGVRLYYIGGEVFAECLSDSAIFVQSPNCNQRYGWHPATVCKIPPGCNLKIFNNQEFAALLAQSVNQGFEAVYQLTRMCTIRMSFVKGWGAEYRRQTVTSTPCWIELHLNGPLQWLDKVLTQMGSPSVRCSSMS
Outline: (§1)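 NRK-49F cells were pretreated with or without compound (20 and 40 µM) for 1 or 2 h, then stimulated with TGF-β 5 ng/mL for 1 h. Lysates were made in RIPA with PMSF and protease inhibitors, and 30–40 µg protein was run on 10–12% SDS-PAGE and moved to PVDF. Blots were probed for phospho- and total Smad2, Smad3, p38 and ERK1/2, with GAPDH as loading control and ECL detection.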

[6] = biological target: Mothers against decapentaplegic homolog 3 (Rattus norvegicus) (UniProt P84025); assay: Inhibition of TGF-beta induced SMAD3 phosphorylation in rat NRK-49F cells at 20 to 40 uM pretreated with compound for 1 to 2 hrs followed by TGF-beta stimulation for 1 hr by Western blot analysis; assay type: cell-based; conditions: dose 20-40 µM, time 2-3 hrs; outline: as §1
Mothers against decapentaplegic homolog 3 (Rattus norvegicus), sequence (P84025 whole entry, looked up): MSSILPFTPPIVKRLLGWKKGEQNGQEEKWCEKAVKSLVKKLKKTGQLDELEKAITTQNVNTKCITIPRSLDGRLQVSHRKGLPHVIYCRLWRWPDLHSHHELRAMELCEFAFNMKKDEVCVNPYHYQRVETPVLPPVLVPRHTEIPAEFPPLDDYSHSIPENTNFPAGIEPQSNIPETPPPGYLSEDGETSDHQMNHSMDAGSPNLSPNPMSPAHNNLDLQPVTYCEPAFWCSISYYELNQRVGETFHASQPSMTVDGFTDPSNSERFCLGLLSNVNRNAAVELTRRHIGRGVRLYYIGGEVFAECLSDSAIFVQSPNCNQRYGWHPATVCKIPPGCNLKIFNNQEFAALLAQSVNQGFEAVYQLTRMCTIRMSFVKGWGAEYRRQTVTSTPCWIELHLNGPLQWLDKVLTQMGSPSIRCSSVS

[7] = biological target: Mitogen-activated protein kinase 1 and 3 (ERK2 and ERK1) (Rattus norvegicus) (UniProt P63086+P21708); assay: Inhibition of TGF-beta induced ERK1/2 phosphorylation in rat NRK-49F cells at 20 to 40 uM pretreated with compound for 1 to 2 hrs followed by TGF-beta stimulation for 1 hr by Western blot analysis; assay type: cell-based; conditions: dose 20-40 µM, time 2-3 hrs; outline: as §1
Mitogen-activated protein kinase 1 and 3 (ERK2 and ERK1) (Rattus norvegicus), sequence (P21708 whole entry, looked up): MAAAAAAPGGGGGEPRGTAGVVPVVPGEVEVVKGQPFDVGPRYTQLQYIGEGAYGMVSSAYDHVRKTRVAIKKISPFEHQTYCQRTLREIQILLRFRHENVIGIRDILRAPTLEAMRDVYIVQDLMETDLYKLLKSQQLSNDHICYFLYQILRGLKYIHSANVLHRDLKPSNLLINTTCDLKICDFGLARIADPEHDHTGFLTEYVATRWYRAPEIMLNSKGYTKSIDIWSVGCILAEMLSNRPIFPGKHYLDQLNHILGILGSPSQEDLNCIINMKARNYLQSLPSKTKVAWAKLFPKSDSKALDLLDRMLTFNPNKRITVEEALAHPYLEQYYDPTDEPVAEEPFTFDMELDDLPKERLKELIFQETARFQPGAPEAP
Mitogen-activated protein kinase 1 and 3 (ERK2 and ERK1) (Rattus norvegicus), sequence (P63086 whole entry, looked up): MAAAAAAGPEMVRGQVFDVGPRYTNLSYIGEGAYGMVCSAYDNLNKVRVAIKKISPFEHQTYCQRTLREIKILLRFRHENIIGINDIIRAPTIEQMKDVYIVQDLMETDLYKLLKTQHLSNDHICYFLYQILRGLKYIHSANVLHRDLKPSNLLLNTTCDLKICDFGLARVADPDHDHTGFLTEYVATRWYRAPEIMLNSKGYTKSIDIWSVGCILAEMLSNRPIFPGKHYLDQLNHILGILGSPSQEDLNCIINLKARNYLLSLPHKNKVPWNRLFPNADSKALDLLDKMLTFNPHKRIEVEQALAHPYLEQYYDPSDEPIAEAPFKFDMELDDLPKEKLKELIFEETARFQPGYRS

NRK-49F [8] = assay: Inhibition of TGF-beta induced p38 phosphorylation in rat NRK-49F cells at 20 to 40 uM pretreated with compound for 1 to 2 hrs followed by TGF-beta stimulation for 1 hr by Western blot analysis; assay type: cell-based; conditions: dose 20-40 µM, time 2-3 hrs; outline: as §1
[9] = Tmax in Sprague-Dawley rat at 5 mg/kg, iv; assay type: ADME, organism-based; conditions: in vivo
Outline: (§2)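 Rats were given a single 5 mg/kg dose intravenously or orally, and plasma concentration–time curves were followed. t1/2, tmax, AUC0-t and oral bioavailability (n = 5) were derived from these curves.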

[10] = Tmax in Sprague-Dawley rat at 5 mg/kg, po; assay type: ADME, organism-based; conditions: in vivo; outline: as §2
[11] = Half life in Sprague-Dawley rat at 5 mg/kg, iv; assay type: ADME, organism-based; conditions: in vivo; outline: as §2
[12] = Half life in Sprague-Dawley rat at 5 mg/kg, po; assay type: ADME, organism-based; conditions: in vivo; outline: as §2
[13] = AUC (0 to t) in Sprague-Dawley rat at 5 mg/kg, iv; assay type: ADME, organism-based; set-up: dose 5 mg/kg; conditions: in vivo
Outline: (§3)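 Rats received a single 5 mg/kg dose, either intravenously or orally. AUC0-t was derived from plasma concentration–time curves after that one dose. n = 5 per the reported oral data.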

[14] = AUC (0 to t) in Sprague-Dawley rat at 5 mg/kg, po; assay type: ADME, organism-based; set-up: dose 5 mg/kg; conditions: in vivo; outline: as §3
[15] = Oral bioavailability in Sprague-Dawley rat at 5 mg/kg; assay type: ADME, organism-based; conditions: in vivo; outline: as §2
Mus musculus [16] = assay: Anti-fibrotic activity in C57BL/6 mouse model of bleomycin-induced lung fibrosis assessed as reduction in collagen deposition by measuring hydroxyproline content in lung at 50 to 100 mg/kg, po administered for 30 days starting from day 1 post bleomycin treatment; assay type: functional, organism-based; conditions: dose 50-100 mg/kg, time 30.0 day
Outline: (§4)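 In the bleomycin mouse model (male C57BL/6, 8 weeks, 3 U/kg intratracheal in saline, n=10 per group), daily oral dosing ran days 1–30 or days 8–21. Right lungs were dried, acid hydrolysed, filtered and brought to pH 6.5–8.0. Hydroxyproline was read by chloramine-T spectrophotometry with a kit.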

Mus musculus [17] = assay: Anti-fibrotic activity in C57BL/6 mouse model of bleomycin-induced lung fibrosis assessed as reduction in collagen deposition by measuring hydroxyproline content in lung at 100 mg/kg, po administered for […] starting from day 8 post bleomycin treatment; assay type: functional, organism-based; conditions: time 14.0 day; outline: as §4
Mus musculus [18] = assay: Anti-fibrotic activity in C57BL/6 mouse model of bleomycin-induced lung fibrosis assessed as survival rate at 50 to 100 mg/kg, po administered for 30 days starting from day 1 post bleomycin treatment; assay type: functional, organism-based; conditions: dose 50-100 mg/kg, time 30.0 day
Outline: (§5)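 Survival was followed in male C57BL/6 mice (8 weeks, n=10 per group) after one intratracheal bleomycin dose of 3 U/kg in 0.075 mL saline. Oral dosing was daily, days 1–30 (prevention) or days 8–21 (treatment), with survival curves plotted.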

Mus musculus [19] = assay: Anti-fibrotic activity in C57BL/6 mouse model of bleomycin-induced lung fibrosis assessed as survival rate at 50 mg/kg, po administered for […] starting from day 8 post bleomycin treatment; assay type: functional, organism-based; conditions: time 14.0 day; outline: as §5
Mus musculus [20] = assay: Anti-fibrotic activity in C57BL/6 mouse model of bleomycin-induced lung fibrosis assessed as protection of alveolar tissue structure at 50 to 100 mg/kg, po administered for 30 days starting from day 1 post bleomycin treatment by hematoxylin and eosin staining based microscopic analysis; assay type: functional, organism-based; conditions: dose 50-100 mg/kg, time 30.0 day
Outline: (§6)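 Male C57BL/6 mice, 8 weeks old, n=10 per group; lung fibrosis from one intratracheal instillation of bleomycin 3 U/kg in 0.075 mL saline, saline-only controls. Daily oral dosing days 1–30 (prevention) or days 8–21 (treatment). Left lungs fixed in 10% formalin 24 h, paraffin-embedded, 5 µm sections stained with H&E (also Masson's trichrome) and examined by microscopy.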

Mus musculus [21] = assay: Anti-fibrotic activity in C57BL/6 mouse model of bleomycin-induced lung fibrosis assessed as protection of alveolar tissue structure at 100 mg/kg, po administered for […] starting from day 8 post bleomycin treatment by hematoxylin and eosin staining based microscopic analysis; assay type: functional, organism-based; conditions: time 14.0 day; outline: as §6
Mus musculus [22] = assay: Anti-fibrotic activity in C57BL/6 mouse model of bleomycin-induced lung fibrosis assessed as reduction in inflammatory cell infiltration at 50 to 100 mg/kg, po administered for 30 days starting from day 1 post bleomycin treatment by hematoxylin and eosin staining based microscopic analysis; assay type: functional, organism-based; conditions: dose 50-100 mg/kg, time 30.0 day; outline: as §6
Mus musculus [23] = assay: Anti-fibrotic activity in C57BL/6 mouse model of bleomycin-induced lung fibrosis assessed as suppression of smad3 phosphorylation level in lung at 50 to 100 mg/kg, po administered for 30 days starting from day 1 post bleomycin treatment by immunohistochemistry staining based microscopic analysis; assay type: functional, organism-based; conditions: dose 50-100 mg/kg, time 30.0 day
Outline: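 Male C57BL/6 mice, 8 weeks, got intratracheal bleomycin 3 U/kg in 0.075 mL saline, then daily oral dosing days 1–30. Left lungs were formalin-fixed (10%, 24 h) and paraffin-embedded; 5 µm sections were incubated with antibody at 4 °C overnight for immunohistochemistry of phospho-Smad3 and imaged by microscopy.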

[24] = Effect on total Smad2 expression in TGFbeta-stimulated rat NRK-49F at 20 to 40 uM preincubated for 1 to 2 hrs followed by TGF-beta stimulation and measured after 1 hr by Western blot analysis; conditions: dose lower 20 µM, time lower 2 hrs, dose upper 40 µM, time upper 3 hrs; outline: as §1
[25] = Effect on total Smad3 expression in TGFbeta-stimulated rat NRK-49F at 20 to 40 uM preincubated for 1 to 2 hrs followed by TGF-beta stimulation and measured after 1 hr by Western blot analysis; conditions: dose lower 20 µM, time lower 2 hrs, dose upper 40 µM, time upper 3 hrs; outline: as §1
[26] = Effect on total […] expression in TGFbeta-stimulated rat NRK-49F at 20 to 40 uM preincubated for 1 to 2 hrs followed by TGF-beta stimulation and measured after 1 hr by Western blot analysis; conditions: dose lower 20 µM, time lower 2 hrs, dose upper 40 µM, time upper 3 hrs; outline: as §1
[27] = Effect on total p38 expression in TGFbeta-stimulated rat NRK-49F at 20 to 40 uM preincubated for 1 to 2 hrs followed by TGF-beta stimulation and measured after 1 hr by Western blot analysis; assay type: tissue-based; conditions: dose lower 20 µM, time lower 2 hrs, dose upper 40 µM, time upper 3 hrs; outline: as §1

inhibition [5]: Dose-dependent effect | inhibition [6]: Dose-dependent effect | inhibition [7]: Active | Tmax [9]: 4.8 min | Tmax [10]: 4.33 h | half-life [11]: 4.39 h | half-life [12]: 3.5 h | AUC(0-t) [13]: 13100 ng·h/mL | AUC(0-t) [14]: 5460 ng·h/mL | bioavailability [15]: 41.5%
SMILES: O=C(CN1CCN(C(=O)C2CC2)CC1)Nc1ccc(Oc2cc(=O)[nH]c3ccccc23)c(F)c1
inhibition at 10 µM (NRK-49F [1]): 87.5% | viability at 72 h, 10 µM [2]: 97.5% | inhibition (L929): Active | inhibition (NRK-49F [3]): Active | inhibition (NRK-49F [4]): Active | inhibition (NRK-49F [8]): Active | Activity (Mus musculus [16]): Active | Activity (Mus musculus [17]): Active | Activity (Mus musculus [18]): Active | Activity (Mus musculus [19]): Active | Activity (Mus musculus [20]): Active | Activity (Mus musculus [21]): Active | Activity (Mus musculus [22]): Active | Activity (Mus musculus [23]): Active | Activity [24]: Non-Toxic | Activity [25]: Non-Toxic | Activity [26]: Non-Toxic | Activity [27]: Non-Toxic
